Measured values taken from ChEMBL document CHEMBL3585281, “Antibacterial Labdane Diterpenoids from Vitex vestita” (2015).

How the values were obtained:
Assay type in all cases: functional
Mammaliicoccus sciuri = experiment: Antibacterial activity against Staphylococcus sciuri N993 after 18 hrs by agar dilution method; conditions: N993, 18 h
Outline: (§1)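 Agar-dilution MIC against Gram-positive strains. Compounds in DMSO, geometric dilutions giving final 100−0.75 mg/L in Mueller Hinton agar. Strains grown 18 h at 37 °C in trypticase soy broth, diluted in sterile water, spotted by Steers inoculator (about 1000 UFC/spot). Plates incubated 18 h at 37 °C; DMSO blank; ofloxacin positive control. MIC = lowest concentration with no visible growth.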

Listeria monocytogenes [1] = experiment: Antibacterial activity against Listeria monocytogenes N851 after 18 hrs by agar dilution method; conditions: N851, 18 h; outline: as §1
Bacillus spizizenii = experiment: Antibacterial activity against Bacillus subtilis ATCC 6633 after 18 hrs by agar dilution method; conditions: ATCC 6633, 18 h; outline: as §1
Staphylococcus aureus [2] = experiment: Antibacterial activity against Staphylococcus aureus CIP 5710 after 18 hrs by agar dilution method; conditions: CIP 5710, 18 h; outline: as §1
Staphylococcus aureus [3] = experiment: Antibacterial activity against Staphylococcus aureus CRBIP 2121 after 18 hrs by agar dilution method; conditions: CRBIP 2121, 18 h; outline: as §1
[4] = test system: Staphylococcus lugdunensis; experiment: Antibacterial activity against Staphylococcus lugdunensis ATCC 43809 after 18 hrs by agar dilution method; conditions: ATCC 43809, 18 h; outline: as §1
[5] = test system: Staphylococcus haemolyticus; experiment: Antibacterial activity against Staphylococcus haemolyticus CIP 8156 after 18 hrs by agar dilution method; conditions: CIP 8156, 18 h; outline: as §1
Staphylococcus aureus [6] = experiment: Antibacterial activity against Staphylococcus aureus CIP 53156 after 18 hrs by agar dilution method; conditions: CIP 53156, 18 h; outline: as §1
Listeria monocytogenes [7] = experiment: Antibacterial activity against Listeria monocytogenes N783 after 18 hrs by agar dilution method; conditions: N783, 18 h; outline: as §1
Listeria monocytogenes [8] = experiment: Antibacterial activity against Listeria monocytogenes CIP 103575 after 18 hrs by agar dilution method; conditions: CIP 103575, 18 h; outline: as §1
Enterococcus faecium [9] = experiment: Antibacterial activity against Enterococcus faecium N507 after 18 hrs by agar dilution method; conditions: N507, 18 h; outline: as §1
Enterococcus faecalis [10] = experiment: Antibacterial activity against Enterococcus faecalis N520 after 18 hrs by agar dilution method; conditions: N520, 18 h; outline: as §1
Staphylococcus aureus [11] = experiment: Antibacterial activity against Staphylococcus aureus ATCC 25923 after 18 hrs by agar dilution method; conditions: ATCC 25923, 18 h; outline: as §1
Enterococcus faecium [12] = experiment: Antibacterial activity against Enterococcus faecium N733 after 18 hrs by agar dilution method; conditions: N733, 18 h; outline: as §1
Enterococcus faecium [13] = experiment: Antibacterial activity against Enterococcus faecium N490 after 18 hrs by agar dilution method; conditions: N490, 18 h; outline: as §1
Enterococcus avium = experiment: Antibacterial activity against Enterococcus avium CIP 104053 after 18 hrs by agar dilution method; conditions: CIP 104053, 18 h; outline: as §1
Enterococcus durans = experiment: Antibacterial activity against Enterococcus durans CIP 104999 after 18 hrs by agar dilution method; conditions: CIP 104999, 18 h; outline: as §1
Enterococcus faecalis [14] = experiment: Antibacterial activity against Enterococcus faecalis N518 after 18 hrs by agar dilution method; conditions: N518, 18 h; outline: as §1
Staphylococcus aureus [15] = experiment: Antibacterial activity against Staphylococcus aureus ATCC 9144 oxford after 18 hrs by agar dilution method; outline: as §1
Bacillus cereus [16] = experiment: Antibacterial activity against Bacillus cereus N258 after 18 hrs by agar dilution method; conditions: N258, 18 h; outline: as §1
HCT-116 [17] = experiment: Cytotoxicity against human HCT116 cells assessed as growth inhibition at 10^-5 M after 72 hrs by MTS assay relative to control; conditions: HCT-116, 72 h, read-out: GI
Outline: (§2)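 Cells from ATCC; HCT-116 grown in RPMI 1640 and MRC5 in DMEM, each with 10% FCS and 1% glutamine, 37 °C, 5% CO2. Seeded at 2.5 × 10^3 cells/well, cultured 24 h, then exposed to compounds at 1 and 10 μM final for 72 h. MTS read-out, absorbance 490 nm; percent index from treated/control OD490 × 100, three experiments.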

Staphylococcus aureus [18] = experiment: Antibacterial activity against Staphylococcus aureus CIP 483 after 18 hrs by agar dilution method; conditions: CIP 483, 18 h; outline: as §1
Staphylococcus aureus [19] = experiment: Antibacterial activity against Staphylococcus aureus CIP 53154 after 18 hrs by agar dilution method; conditions: CIP 53154, 18 h; outline: as §1
[20] = test system: Staphylococcus saprophyticus; experiment: Antibacterial activity against Staphylococcus saprophyticus E260 after 18 hrs by agar dilution method; conditions: E260, 18 h; outline: as §1
Enterococcus faecalis [21] = experiment: Antibacterial activity against Enterococcus faecalis N491 after 18 hrs by agar dilution method; conditions: N491, 18 h; outline: as §1
Enterococcus gallinarum [22] = experiment: Antibacterial activity against Enterococcus gallinarum CIP 105985 after 18 hrs by agar dilution method; conditions: CIP 105985, 18 h; outline: as §1
Streptococcus agalactiae = experiment: Antibacterial activity against Streptococcus agalactiae CIP 103227 after 18 hrs by agar dilution method; conditions: ATCC 13813, 18 h; outline: as §1
Staphylococcus aureus [23] = experiment: Antibacterial activity against Staphylococcus aureus CIP 7625 after 18 hrs by agar dilution method; conditions: CIP 7625, 18 h; outline: as §1
Enterococcus faecium [24] = experiment: Antibacterial activity against Enterococcus faecium CIP 103014 after 18 hrs by agar dilution method; conditions: CIP 103014, 18 h; outline: as §1
Bacillus cereus [25] = experiment: Antibacterial activity against Bacillus cereus N190 after 18 hrs by agar dilution method; conditions: N190, 18 h; outline: as §1
Enterococcus gallinarum [26] = experiment: Antibacterial activity against Enterococcus gallinarum N489 after 18 hrs by agar dilution method; conditions: N489, 18 h; outline: as §1
MRC5 [27] = experiment: Cytotoxicity against human MRC5 cells assessed as growth inhibition at 10^-5 M after 72 hrs by MTS assay relative to control; conditions: MRC5, 72 h, read-out: GI; outline: as §2
HCT-116 [28] = experiment: Cytotoxicity against human HCT116 cells assessed as growth inhibition at 10^-6 M after 72 hrs by MTS assay relative to control; conditions: HCT-116, 72 h, read-out: GI; outline: as §2
Listeria innocua = experiment: Antibacterial activity against Listeria innocua E044 after 18 hrs by agar dilution method; conditions: E044, 18 h; outline: as §1
Enterococcus gallinarum [29] = experiment: Antibacterial activity against Enterococcus gallinarum N492 after 18 hrs by agar dilution method; conditions: N492, 18 h; outline: as §1
[30] = test system: Staphylococcus saprophyticus; experiment: Antibacterial activity against Staphylococcus saprophyticus CIP 76125 after 18 hrs by agar dilution method; conditions: CIP 76125, 18 h; outline: as §1
Enterococcus faecium [31] = experiment: Antibacterial activity against Enterococcus faecium CIP 107387 after 18 hrs by agar dilution method; conditions: CIP 107387, 18 h; outline: as §1
Listeria monocytogenes [32] = experiment: Antibacterial activity against Listeria monocytogenes N836 after 18 hrs by agar dilution method; conditions: N836, 18 h; outline: as §1
Enterococcus faecium [33] = experiment: Antibacterial activity against Enterococcus faecium N823 after 18 hrs by agar dilution method; conditions: N823, 18 h; outline: as §1
Enterococcus faecalis [34] = experiment: Antibacterial activity against Enterococcus faecalis CIP 103214 after 18 hrs by agar dilution method; conditions: CIP 103214, 18 h; outline: as §1
[35] = test system: Staphylococcus intermedius; experiment: Antibacterial activity against Staphylococcus intermedius N987 after 18 hrs by agar dilution method; conditions: N987, 18 h; outline: as §1
Enterococcus faecalis [36] = experiment: Antibacterial activity against Enterococcus faecalis CIP 104676 after 18 hrs by agar dilution method; conditions: CIP 104676, 18 h; outline: as §1
[37] = test system: Enterococcus casseliflavus; experiment: Antibacterial activity against Enterococcus casseliflavus CIP 103018 after 18 hrs by agar dilution method; conditions: CIP 103018, 18 h; outline: as §1
[38] = test system: Enterococcus casseliflavus; experiment: Antibacterial activity against Enterococcus casseliflavus N487 after 18 hrs by agar dilution method; conditions: N487, 18 h; outline: as §1
Bacillus cereus [39] = experiment: Antibacterial activity against Bacillus cereus N349 after 18 hrs by agar dilution method; conditions: N349, 18 h; outline: as §1
Bacillus cereus [40] = experiment: Antibacterial activity against Bacillus cereus CIP 6624 after 18 hrs by agar dilution method; conditions: CIP 6624, 18 h; outline: as §1
Corynebacterium striatum = experiment: Antibacterial activity against Corynebacterium striatum N840 after 18 hrs by agar dilution method; conditions: N840, 18 h; outline: as §1
Enterococcus hirae = experiment: Antibacterial activity against Enterococcus hirae CIP 5855 after 18 hrs by agar dilution method; conditions: CIP 5855, 18 h; outline: as §1
[41] = test system: Staphylococcus epidermidis; experiment: Antibacterial activity against Staphylococcus epidermidis CIP 53124 after 18 hrs by agar dilution method; conditions: CIP 53124, 18 h; outline: as §1
MRC5 [42] = experiment: Cytotoxicity against human MRC5 cells assessed as growth inhibition at 10^-6 M after 72 hrs by MTS assay relative to control; conditions: MRC5, 72 h, read-out: GI; outline: as §2

CC1(C)CCC[C@]2(C)[C@@H]1CC[C@]1(CO)O[C@@H](C3=CC(=O)OC3O)C[C@H]12 (stereo not given in full)
29%: inhibition of growth at 1 µM (MRC5 [42])
84%: inhibition of growth at 10 µM (HCT-116 [17])
46 µM: MIC (Bacillus spizizenii) | MIC (Bacillus cereus [16]) | MIC (Bacillus cereus [39]) | MIC (Bacillus cereus [40])
92%: inhibition of growth at 10 µM (MRC5 [27])
0%: inhibition of growth at 1 µM (HCT-116 [28])
23 µM: MIC (Bacillus cereus [25])
> 46 µM: MIC (Mammaliicoccus sciuri) | MIC (Listeria monocytogenes [1]) | MIC (Staphylococcus aureus [2]) | MIC (Staphylococcus aureus [3]) | MIC [4] | MIC [5] | MIC (Staphylococcus aureus [6]) | MIC (Listeria monocytogenes [7]) | MIC (Listeria monocytogenes [8]) | MIC (Enterococcus faecium [9]) | MIC (Enterococcus faecalis [10]) | MIC (Staphylococcus aureus [11]) | MIC (Enterococcus faecium [12]) | MIC (Enterococcus faecium [13]) | MIC (Enterococcus avium) | MIC (Enterococcus durans) | MIC (Enterococcus faecalis [14]) | MIC (Staphylococcus aureus [15]) | MIC (Staphylococcus aureus [18]) | MIC (Staphylococcus aureus [19]) | MIC [20] | MIC (Enterococcus faecalis [21]) | MIC (Enterococcus gallinarum [22]) | MIC (Streptococcus agalactiae) | MIC (Staphylococcus aureus [23]) | MIC (Enterococcus faecium [24]) | MIC (Enterococcus gallinarum [26]) | MIC (Listeria innocua) | MIC (Enterococcus gallinarum [29]) | MIC [30] | MIC (Enterococcus faecium [31]) | MIC (Listeria monocytogenes [32]) | MIC (Enterococcus faecium [33]) | MIC (Enterococcus faecalis [34]) | MIC [35] | MIC (Enterococcus faecalis [36]) | MIC [37] | MIC [38] | MIC (Corynebacterium striatum) | MIC (Enterococcus hirae) | MIC [41]

C=C1CC[C@H]2C(C)(C)CCC[C@]2(C)[C@H]1C[C@H](O)C1=CCOC1=O
> 79 µM: MIC (Mammaliicoccus sciuri) | MIC (Staphylococcus aureus [2]) | MIC [5] | MIC (Listeria monocytogenes [8]) | MIC (Enterococcus faecium [9]) | MIC (Enterococcus faecalis [10]) | MIC (Staphylococcus aureus [11]) | MIC (Enterococcus faecium [12]) | MIC (Enterococcus avium) | MIC (Enterococcus faecalis [14]) | MIC (Staphylococcus aureus [18]) | MIC [20] | MIC (Enterococcus faecalis [21]) | MIC (Enterococcus gallinarum [22]) | MIC (Staphylococcus aureus [23]) | MIC (Enterococcus faecium [24]) | MIC (Enterococcus gallinarum [29]) | MIC [30] | MIC (Enterococcus faecium [31]) | MIC (Enterococcus faecium [33]) | MIC (Enterococcus faecalis [34]) | MIC (Enterococcus faecalis [36]) | MIC [37] | MIC [38] | MIC (Enterococcus hirae)
71%: inhibition of growth at 10 µM (MRC5 [27])
50 µM: MIC (Listeria monocytogenes [1]) | MIC (Staphylococcus aureus [3]) | MIC (Staphylococcus aureus [6]) | MIC (Listeria monocytogenes [7]) | MIC (Enterococcus faecium [13]) | MIC (Enterococcus durans) | MIC (Staphylococcus aureus [15]) | MIC (Staphylococcus aureus [19]) | MIC (Streptococcus agalactiae) | MIC (Enterococcus gallinarum [26]) | MIC (Listeria innocua) | MIC (Listeria monocytogenes [32]) | MIC [35] | MIC (Bacillus cereus [40]) | MIC (Corynebacterium striatum) | MIC [41]
0%: inhibition of growth at 1 µM (HCT-116 [28]) | inhibition of growth at 1 µM (MRC5 [42])
25 µM: MIC (Bacillus spizizenii) | MIC (Bacillus cereus [16]) | MIC (Bacillus cereus [25]) | MIC (Bacillus cereus [39])
69%: inhibition of growth at 10 µM (HCT-116 [17])
79 µM: MIC [4]
